Activity and zone of inhibition data for one compound are collected here from ChEMBL document CHEMBL1148046, “Marine alkaloids, 15. Two alkaloids, flustramine E and debromoflustramine B, from the marine bryozoan Flustra foliacea” (1994).

Activity calls are given as the source filed them. The rule behind the calls is not given here.

One experiment concerns Pseudomonas aeruginosa. Put plainly: Antimicrobial activity against Pseudomonas aeruginosa at 1000 ppm. In kind it is functional, organism-based. The method, boiled down: (§1)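 Compound applied at 1000 ppm in DMSO to each bacterial, fungal or oomycete test organism; activity read as the diameter of the growth-inhibition zone in mm.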
A further experiment has as its system Globisporangium ultimum. The experiment can be described thus: Antimicrobial activity against Pythium ultimum at 1000 ppm. In kind it is functional, organism-based. Put shortly:
as §1

In a further experiment the test system is Aspergillus niger. Put plainly: Antimicrobial activity against Aspergillus niger at 1000 ppm. In kind it is functional, organism-based. The method, boiled down: as §1
For experiment [1], the system named is Bacillus subtilis. Put plainly: Antimicrobial activity against Bacillus subtilis at 1000 ppm. The experiment is classed as functional. Conditions: read-out: IZ. Put shortly: as §1
In experiment [2] the test system is Fusarium oxysporum. The experiment can be described thus: Antimicrobial activity against Fusarium oxysporum at 1000 ppm. Conditions: read-out: IZ. The experiment is classed as functional. Put shortly: as §1
The test system of experiment [3] is Saccharomyces cerevisiae. Put plainly: Antimicrobial activity against Saccharomyces cerevisiae at 1000 ppm. The experiment is classed as functional. Conditions: read-out: IZ. The method, boiled down: as §1
In experiment [4] the test system is Bacillus subtilis. The experiment can be described thus: Antimicrobial activity against Bacillus subtilis at 100 ppm. The experiment is classed as functional, organism-based.
Experiment [5] has as its system Fusarium oxysporum. The experiment can be described thus: Antimicrobial activity against Fusarium oxysporum at 100 ppm. In kind it is functional, organism-based.
Experiment [6] deals with Saccharomyces cerevisiae. Put plainly: Antimicrobial activity against Saccharomyces cerevisiae at 100 ppm. In kind it is functional, organism-based.
Experiment [7] deals with Rhizoctonia solani. Put plainly: Antimicrobial activity against Rhizoctonia solani at 1000 ppm. In kind it is functional. To be noted: read-out: IZ. The method, boiled down: as §1
Experiment [8] has as its system Rhizoctonia solani. Put plainly: Antimicrobial activity against Rhizoctonia solani at 100 ppm. The experiment is classed as functional. Conditions: read-out: IZ.
The test system of experiment [9] is Rhizoctonia solani. The experiment can be described thus: Antimicrobial activity against Rhizoctonia solani at 10 ppm. In kind it is functional. Conditions: read-out: IZ.
Experiment [10] relates to Botrytis cinerea. Put plainly: Antimicrobial activity against Botrytis cinerea at 1000 ppm. In kind it is functional. Conditions: read-out: IZ. The method, boiled down:
as §1

Experiment [11] has as its system Botrytis cinerea. The experiment can be described thus: Antimicrobial activity against Botrytis cinerea at 100 ppm. The experiment is classed as functional. To be noted: read-out: IZ.
The test system of experiment [12] is Botrytis cinerea. The experiment can be described thus: Antimicrobial activity against Botrytis cinerea at 10 ppm. In kind it is functional. To be noted: read-out: IZ.

With `CC(C)=CC[C@@]12CCN(C)[C@@H]1Nc1cc(Br)ccc12` (relative stereo) [FLUSTRAMINE E], the result with Pseudomonas aeruginosa, in the experiment with Globisporangium ultimum, in the experiment on Aspergillus niger, in the experiment on Bacillus subtilis [4], with Fusarium oxysporum [5] and in the experiment on Saccharomyces cerevisiae [6] was inactive. In addition, the zone of inhibition at 1000 ppm turned out to be 12 mm in the experiment with Bacillus subtilis [1]; 10 mm in the experiment on Fusarium oxysporum [2]; 14 mm with Saccharomyces cerevisiae [3]; 10 mm in the experiment on Rhizoctonia solani [7]; 27 mm in the experiment with Botrytis cinerea [10]. For the same compound, the zone of inhibition at 100 ppm with Rhizoctonia solani [8] came to 9 mm; in the experiment with Botrytis cinerea [11] it was 25 mm. For the same compound, the zone of inhibition at 10 ppm in the experiment on Rhizoctonia solani [9] was 9 mm; in the experiment with Botrytis cinerea [12], 21 mm.
